Screening results as filed in PubChem.
In the library only some 2.8% were active in any assay of this set; here they are far more common.
TNAP act hiacc: increases human TNAP activity under high phosphate acceptor concentration | P05186 | purified TNAP, CDP-star luminescence, 1 M DEA, 30 min; stronger effect = higher value; 0 = EDTA background, 1 = DMSO-only activity | activation factor at 20 µM | 200,000 tested, under 10 active;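 active = activation factor at least 2 at 20 µM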
Target sequence (P05186 whole entry, looked up): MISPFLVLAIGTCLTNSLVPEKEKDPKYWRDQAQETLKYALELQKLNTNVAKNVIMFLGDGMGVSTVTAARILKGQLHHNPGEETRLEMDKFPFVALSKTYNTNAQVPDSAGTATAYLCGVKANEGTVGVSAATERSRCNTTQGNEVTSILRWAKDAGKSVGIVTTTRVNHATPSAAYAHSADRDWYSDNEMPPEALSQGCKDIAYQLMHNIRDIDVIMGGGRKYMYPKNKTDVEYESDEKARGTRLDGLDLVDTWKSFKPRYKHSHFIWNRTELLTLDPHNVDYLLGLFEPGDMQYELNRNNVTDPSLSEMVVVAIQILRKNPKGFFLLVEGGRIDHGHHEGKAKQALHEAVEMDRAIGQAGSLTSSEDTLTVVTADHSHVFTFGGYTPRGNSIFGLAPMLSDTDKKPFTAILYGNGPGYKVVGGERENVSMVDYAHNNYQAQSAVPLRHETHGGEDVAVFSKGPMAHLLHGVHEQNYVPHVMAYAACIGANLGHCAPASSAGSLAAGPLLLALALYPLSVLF
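Control set: EDTA negative control, DMSO positive control / Assay system: human TNAP / Quantity: TNAP 1/800 final / Evaluation: TNAP activation factor scaled between EDTA and DMSO control wells / Measured by: luminescent substrate turnover signal / Compound dosing: one dose, 20 µM / Times: 30 min enzyme reaction at room temperature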
RAM network inh: blocks the yeast RAM network; S. cerevisiae dse1pr::URA3 reporter, 5-FOA growth OD615, 2 d; analog-sensitive cbk1-as2 kinase mutant strain; AID 868; inhibition, % at 50 µM; actives 1.8% (n = 190,000);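 active = inhibition above a set limit, 3 SD over mean compound inhibition, cut at about 8.4% in these data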;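 note: 0% = DMSO-only wells with no growth and 100% = 10 µM 1-NA-PP1 full growth; inhibition rescues growth on 5-FOA so higher OD means more RAM inhibition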
TNAP inh hiacc: blocks human TNAP under high phosphate acceptor concentration | actives 0.03% (n = 200,000) | purified TNAP, CDP-star luminescence, 1 M DEA | AID 1135 | inhibition, % at 20 µM | P05186;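 active = over 50% inhibition of tissue-nonspecific alkaline phosphatase at 20 µM in the single-dose screen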;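 note: plate controls were DMSO wells for no effect and EDTA-quenched wells as full inhibition for full effect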
TNAP inh no acc: blocks human TNAP activity with no phosphate acceptor present | P05186 | purified TNAP, CDP-star luminescence, 30 min | inhibition, % at 20 µM | actives 0.26% (n = 200,000) | AID 1012;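 active = tissue-nonspecific alkaline phosphatase inhibition above about 50% at 20 µM in the single-dose screen, limit read from the data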;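 note: 0% = DMSO negative control and 100% = EDTA positive control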
Yeast life ext: extends the lifespan of yeast; S. cerevisiae growth with nicotinamide, OD615; deaD strain in restrictive glucose medium; inhibition of the nicotinamide effect, % at 10 µM; actives 0.68% (n = 130,000); AID 775;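 active = inhibition above a set limit, placed 3 SD over the median of all compounds, cut at about 26% in these data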;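 note: 0% = nicotinamide-treated wells and 100% = cells grown without nicotinamide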
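assay system = DeaD-strain S. cerevisiae | buffer or medium = restrictive glucose medium | reagent = 1.5 mM nicotinamide | compound = 10 µM single point, 0.25% DMSO | incubation = 48 h compound exposure at 30 °C, humidified | signal = OD615 measurement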
Yeast growth inh: yeast BB579 growth reduction in restrictive medium | S. cerevisiae BB579 growth, OD615, 48 h | inhibition, % at 10 µM | actives 0.51% (n = 140,000);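 active = inhibition above a set limit, 3 SD over the mean compound inhibition, cut at about 44% in these data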
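Assay system – yeast BB579 (DeaD) · Dosing – single compound dose of 10 µM, 0.25% DMSO final · Detection – OD615 turbidity measurement · Buffer or medium – CSMM-D restrictive synthetic medium containing dextrose (glucose) · Benchmarks – positive control amphotericin B 10 µg/mL · Incubation – 48 h exposure, 30 °C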
RAM 5-FOA: restores 5-FOA growth of efflux-deficient yeast | shares compounds with RAM network inh | AID 1305 | S. cerevisiae efflux-deficient reporter strain, 5-FOA growth OD615, 2 days | 1,200 tested, under 10 active | max inhibition, %; call rule not given here;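 note: plate controls were vehicle for no effect and reference inhibitor for full effect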
Numbers without * were called inactive; nt = no result given.

SMILES	TNAP act hiacc	RAM network inh	TNAP inh hiacc	TNAP inh no acc	Yeast life ext	Yeast growth inh	RAM 5-FOA
COc1cc(OC)cc(C(=O)N[C@H](C(=O)NCc2ccco2)C(C)C)c1	1	0.5	-2.1	-8.6	nt	nt	nt
COc1ccc(OC)c(NC(=O)COC(=O)Cc2ccc(-c3ccccc3)cc2)c1	1	13.6*	-2.9	-7.7	2.7	-45.8	2.8
COc1cccc(NC(=S)N(Cc2ccc(Cl)cc2)Cc2ccc(C(=O)O)cc2)c1	1	13.6*	-0.2	-1.9	nt	nt	1.8
COc1cccc(-c2nc(=S)c3c(n2Cc2ccco2)CCCC3)c1	1	14.5*	-3.6	-6.3	15.0	-15.6	2.2
O=C(CN(Cc1cccs1)C(=O)CSc1nnc(COc2ccccc2)o1)NC1CCCC1	1	16.7*	-2.9	-14.6	9.7	-68.5	1.5
COc1cc(NC(=O)COC(=O)Cc2ccc(-c3ccccc3)cc2)cc(OC)c1	1.1	16.8*	-9.1	-13.9	-3.4	-28.5	3.7
CCCn1nnnc1NC(=O)c1cccs1	1	0.1	1.6	-6.7	-5.2	-22.8	nt
CS(=O)(=O)Nc1ccc(OCc2ccccc2)cc1	1.1	1.5	-7.8	-12.0	-15.9	9.7	nt
CCC(C)N1C(=O)/C(=C/c2c(NCCCOC(C)C)nc3c(C)cccn3c2=O)SC1=S (stereo unspecified)	0.7	18.4*	25.6	27.1	-7.2	-48.5	2.9
O=C(Nc1ccc(-c2nc3ccccc3s2)cc1)c1cc(-n2cnnc2)ccc1Cl	1.1	15.5*	-6.0	-1.9	-5.1	-23.8	4.9
N#CC(c1ccccc1)c1ccc(C(=O)c2ccc(F)cc2)cc1 (stereo unspecified)	1.1	6.5	-7.0	-3.6	-8.2	-86.3	nt
O=C(CNC(=S)N(Cc1ccccc1)Cc1ccccc1F)NCc1ccc(Cl)cc1	1	16.4*	-3.4	-21.0	nt	nt	2.1
CC(C)C(=O)NC(=S)Nc1ccc(S(=O)(=O)N(C)Cc2ccccc2)cc1	1	7.5	3.4	10.1	-14.2	-5.3	nt
CC(C)Oc1ccccc1OCCCCn1cnc2ccccc2c1=O	1	13.8*	-3.1	-5.5	nt	nt	2.2
COc1ccc(CC(=O)NC(=S)Nc2ccc(S(N)(=O)=O)cc2)cc1	1	0.8	-3.5	-6.1	1.9	-28.3	nt
Cc1ccc(C(=O)CC(=O)c2ccc(C(C)(C)C)cc2)cc1	1	20.1*	-4.7	-8.0	nt	nt	8.1
COCC(C)n1c(SCc2ccc(OC)c(F)c2)nc2ccccc2c1=O (stereo unspecified)	1	14.2*	0.5	5.7	nt	nt	1.7
Cc1ccc(S(=O)(=O)N2CCOCC2)cc1NC(=O)COC(=O)CSc1ccc(Br)cc1C	0.9	2.4	9.8	-7.4	-8.7	-18.4	nt
CC1=C(C(=O)O)N2C(=O)C(NC(=O)c3nn(C)cc3[N+](=O)[O-])C2SC1 (stereo unspecified)	1	3.0	-0.8	-4.9	nt	nt	nt
C=CCN(CC=C)S(=O)(=O)c1ccc(NC(=S)NC(=O)Cc2ccc(OC)cc2)cc1	1	18.9*	3.8	-0.7	-8.3	-43.6	4.5
O=C(O)C1CC=CCC1C(=O)Nc1cccc(F)c1 (stereo unspecified)	1.1	0.8	-6.2	-12.1	1.9	-35.7	nt
CCOCCCNC(=O)CN1C(=O)/C(=C\c2ccc(C)cc2)Sc2ccccc21	1	8.0	1.8	-17.2	3.0	-37.9	nt
COc1ccc(CC(=O)Nc2cc3oc4ccccc4c3cc2OC)cc1	1	12.0*	2.4	-11.5	1.0	-35.1	3.2
O=C(/C=C/c1cccc(C(F)(F)F)c1)Nc1cccc(C(F)(F)F)c1	1	11.7*	-0.8	8.7	-8.7	-41.6	2.1
C=CCn1c(SCC(=O)Nc2sccc2C(N)=O)nc2ccc(Cl)cc2c1=O	1	0.7	-2.7	-13.1	-10.3	-54.7	nt
SMILES	TNAP act hiacc	RAM network inh	TNAP inh hiacc	TNAP inh no acc	Yeast life ext	Yeast growth inh	RAM 5-FOA
CCOc1cc(/C=C2\C(=O)N(c3nc(-c4ccc(Br)cc4)cs3)N=C2c2ccccc2)ccc1O	0.8	3.8	22.5	30.5	-3.4	-34.0	nt
COc1ccc(OC)c(/C=C/C(=O)OCC(=O)Nc2cccc(Oc3ccccc3)c2)c1	1.1	13.5*	-7.9	-15.8	4.3	-18.8	3.0
O=C(Nc1ccccc1Cc1ccccc1)c1oc2ccccc2c1COc1ccccc1	1	11.8*	-2.3	-6.1	9.2	-64.6	3.8
COC(=O)c1ccc(NC(=S)N2CCN(Cc3ccccc3OC)CC2)cc1	1.1	1.5	-7.4	-10.5	nt	nt	nt
Cn1cccc1C(=O)OCc1cc(Cl)cc2c1OCOC2	1	12.4*	-0.3	16.9	-7.2	-47.1	3.9
O=C(CCC1CCCCC1)Nc1ccccc1-c1ccccc1	1.1	24.7*	-6.0	-13.8	-14.9	0.6	4.7
CCCn1c(=O)c(C(=O)Nc2ccccc2C(=O)OCC)c(O)c2ccccc21	1	15.6*	-0.9	-1.2	13.0	-24.7	2.6
COc1ccccc1/C=C(\NC(=O)c1ccc(OC)c(OC)c1)C(=O)Nc1cccc([N+](=O)[O-])c1	1	6.8	-2.7	1.5	3.3	-34.0	nt
CCOc1ccc(-c2nn(-c3ccccc3)cc2/C=C2\SC(=S)N(Cc3ccco3)C2=O)cc1	0.9	11.9*	6.7	0.9	4.0	-59.3	2.2
O=C(O)C1C(c2ccccc2)C(C(=O)OCc2ccco2)C1c1ccccc1 (stereo unspecified)	1	0.2	-2.6	-4.2	nt	-36.8	nt
CCCOc1ccc(/C=C2\SC(=S)N(CC3CCCO3)C2=O)cc1 (stereo unspecified)	1	16.6*	2.8	9.9	4.5	-16.1	6.8
CC(=O)c1ccc(N2CCN(C(=O)CCS(=O)(=O)c3ccc(C)cc3)CC2)cc1	1	0.6	1.5	-6.2	-4.2	-21.9	nt
CC(C)CN1CCC(CN(C)Cc2nc(-c3cnccn3)no2)CC1	1	2.6	0.7	-8.1	nt	nt	nt
CC(OC(=O)c1oc2ccccc2c1COc1ccccc1)C(=O)NC(N)=O (stereo unspecified)	1	3.5	-2.6	-5.7	nt	nt	nt
O=C(O)/C=C/C(=O)N(Cc1ccccc1)Cc1ccco1	1	-0.9	0.2	2.6	2.9	3.1	nt
CC1(C)C2CCC1(C)C(OCC[N+](C)(C)CC(=O)OC1CCCCC1)C2 (stereo unspecified)	1	0.6	-2.2	-1.0	0.3	26.2	nt
Cc1c(Cl)cccc1NC(=S)NCCc1ccc(C(F)(F)F)cc1	1.1	0.5	-5.2	-7.2	nt	nt	nt
